Publication PMC3401603 (Nature Chemical Biology, 2012)

Key:
[1] = test system: HOXA9; assay: qRT-PCR of HOXA9 in THP-1 cells; assay type: cell-based, human; conditions: THP-1, 6 days
How it was run: (§1)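 THP-1 cells in RPMI-1640 with 10% FBS, 1% penicillin/streptomycin and NEAA were treated with the test compound for 6 days. Total RNA (100–1000 ng) was reverse transcribed, and TaqMan qPCR measured human HOXA9 or MEIS1, normalised to 18S rRNA by the comparative Ct method. Duplicates, mean ± s.d.; three experiments.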

[2] = test system: MV4;11; assay: Annexin V/PI apoptosis assay, MV4; assay type: cell-based, human; conditions: MV4;11, 48h
How it was run: (§2)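 Cells were seeded at 5×10⁵ cells/ml and exposed to the test compound or vehicle (0.25% DMSO final) for 48h at 37 °C in 5% CO₂. 1.5×10⁵ cells were then stained with Annexin V-FITC and propidium iodide in Annexin V binding buffer for 10 min at room temperature in the dark, and analysed by flow cytometry. Three experiments in triplicate; mean and SD.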

[3] = test system: E2A-HLF transduced BMC; assay: MTT cell viability assay, E2A-HLF transduced BMC; assay type: cell-based, mouse
How it was run: (§3)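 Retrovirally transduced mouse bone marrow cells were grown in IMDM with 15% FBS, 1% penicillin/streptomycin and IL-3. Growth inhibition by the test compound was measured by MTT viability assay. Quadruplicates, mean ± s.d.; three experiments.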

[4] = test system: CD11b expression in MLL-AF9 transformed BMC; assay: CD11b expression by flow cytometry, MLL-AF9 transformed BMC; assay type: cell-based, mouse; conditions: 7 days of treatment
How it was run: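 BMC were cultured in IMDM with 15% FBS, penicillin/streptomycin and IL-3, and plated at 5×10⁵ cells/ml with the test compound or 0.25% DMSO. Every 48h the medium was changed, viable density restored and compound resupplied. 1.5×10⁵ cells were washed in PBS/1% FBS/0.1% NaN₃, stained with Pacific Blue anti-mouse CD11b (4 °C, 30 min), then Annexin V-FITC/PI, and run on flow cytometry. Triplicates, mean ± s.d.; one-way ANOVA against DMSO; three experiments.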

[5] = test system: MV4;11 (harboring MLL-AF4); assay: MTT cell viability assay, MV4; assay type: cell-based, human; conditions: MV4;11, MTT, 72h
How it was run: (§4)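 Growth inhibition was read by MTT viability assay, with 72h treatment stated for KOPN-8 and MV4;11. Media: KOPN-8 and ML-2, RPMI-1640 with 10% FBS. MV4;11, RPMI-1640 with 10% FBS, 1% penicillin/streptomycin and NEAA. MonoMac-6, RPMI-1640 with 15% FBS, human insulin, penicillin/streptomycin and NEAA. For KOPN-8 and MV4;11: four samples, mean ± s.d., three experiments.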

[6] = test system: E2A-HLF transformed BMC; assay: Methylcellulose colony formation assay, E2A-HLF transformed BMC; assay type: cell-based, mouse
How it was run: (§5)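 Transduced BMC were plated at 5×10³ cells/ml in methylcellulose medium containing 20% IMDM, 1% penicillin/streptomycin, IL-3 and either the test compound or 0.25% DMSO. Colonies were stained with iodonitrotetrazolium chloride (1 mg/ml final, 37 °C, 30 min) and counted. For a second round, unstained colonies were counted, washed out in PBS, and 5×10³ cells were replated in the same medium with compound, then stained and counted.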

[7] = test system: Meis1; assay: Quantitative RT-PCR of Meis1 in MLL-AF9 transduced BMC; assay type: cell-based, mouse; conditions: 6 days
[8] = test system: MLL-ENL transduced BMC; assay: MTT cell viability assay, MLL-ENL transduced BMC; assay type: cell-based, mouse
How it was run: as §3

[9] = test system: Kasumi-1, ME-1, HAL-01 and REH; assay: Growth of human acute leukemia cell lines lacking MLL fusions; assay type: cell-based; conditions: low HOXA9: Kasumi-1, ME-1, HAL-01, REH
[10] = test system: ML-2 (MLL-AF6); assay: MTT cell viability assay, ML-2; assay type: cell-based, human; conditions: ML-2, MTT
How it was run: as §4

[11] = test system: CD11b expression in THP-1 cells; assay: CD11b expression by flow cytometry, THP-1; assay type: cell-based, human; conditions: THP-1, 6 days of treatment
[12] = target: wild-type menin (Homo sapiens, UniProt O00255); assay: Thermal shift assay, wild-type menin; assay type: binding
[13] = test system: E2A-HLF transformed BMC; assay: Differentiation by morphology, E2A-HLF transformed BMC; assay type: cell-based, mouse
[14] = test system: MonoMac6 (MLL-AF9); assay: MTT cell viability assay, MonoMac6; assay type: cell-based, human
How it was run: as §4

[15] = test system: Hoxa9; assay: Quantitative RT-PCR of Hoxa9 in MLL-AF9 transduced BMC; assay type: cell-based, mouse; conditions: 6 days
[16] = test system: MLL-ENL transformed BMC; assay: Differentiation by morphology, MLL-ENL transformed BMC; assay type: cell-based, mouse
[17] = test system: MV4;11 leukemia cells; assay: Cell cycle analysis by FACS after PI staining, MV4; assay type: cell-based, human; conditions: MV4;11, PI staining
[18] = target: M278K menin mutant (Homo sapiens, UniProt O00255, M278K); assay: Thermal shift assay, M278K menin mutant; assay type: binding
[19] = test system: MLL-AF9 transduced BMC; assay: MTT cell viability assay, MLL-AF9 transduced BMC; assay type: cell-based, mouse
How it was run: as §3

[20] = test system: MLL-AF9 transformed BMC; assay: Methylcellulose colony formation assay, MLL-AF9 transformed BMC; assay type: cell-based, mouse; conditions: 7 days
How it was run: as §5

[21] = test system: MonoMac6; assay: Annexin V/PI apoptosis assay, MonoMac6; assay type: cell-based, human; conditions: MonoMac6, 48h
How it was run: as §2

[22] = target: Y323K menin mutant (Homo sapiens, UniProt O00255, Y323K); assay: Thermal shift assay, Y323K menin mutant; assay type: binding
[23] = target: menin-MLL-AF9 complex (Homo sapiens, UniProt O00255); assay: Co-immunoprecipitation in HEK293 cells transfected with Flag-MLL-AF9; assay type: cell-based
How it was run: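 Menin co-precipitating with Flag-MLL-AF9 was detected by Western blot. Untransfected cells controlled for endogenous menin and for absence of MLL-AF9. Menin and MLL-AF9 expression levels were also checked by Western blot.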

[24] = test system: KOPN-8 (MLL-ENL); assay: MTT cell viability assay, KOPN-8; assay type: cell-based, human; conditions: KOPN-8, MTT, 72h
How it was run: as §4

[25] = test system: MEIS1; assay: qRT-PCR of MEIS1 in THP-1 cells; assay type: cell-based, human; conditions: THP-1, 6 days
How it was run: as §1

[26] = test system: menin and MLL-AF9 at the Hoxa9 locus; assay: ChIP at the Hoxa9 locus in MLL-AF9 transduced BMC; assay type: cell-based, mouse; conditions: 12.5 μM
How it was run: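 ChIP used BMC exposed to the test compound at 12.5 μM or to DMSO. Antibodies were against menin and AF9, with IgG as control. Enrichment was read at two sites in the Hoxa9 promoter region. Duplicate samples, mean ± s.d.; two experiments.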

[27] = test system: MLL-AF9 transformed BMC; assay: Differentiation by morphology; assay type: cell-based, mouse; conditions: 7 to 10 days, 25 μM

Chain of M278K menin mutant (O00255 whole entry M278K): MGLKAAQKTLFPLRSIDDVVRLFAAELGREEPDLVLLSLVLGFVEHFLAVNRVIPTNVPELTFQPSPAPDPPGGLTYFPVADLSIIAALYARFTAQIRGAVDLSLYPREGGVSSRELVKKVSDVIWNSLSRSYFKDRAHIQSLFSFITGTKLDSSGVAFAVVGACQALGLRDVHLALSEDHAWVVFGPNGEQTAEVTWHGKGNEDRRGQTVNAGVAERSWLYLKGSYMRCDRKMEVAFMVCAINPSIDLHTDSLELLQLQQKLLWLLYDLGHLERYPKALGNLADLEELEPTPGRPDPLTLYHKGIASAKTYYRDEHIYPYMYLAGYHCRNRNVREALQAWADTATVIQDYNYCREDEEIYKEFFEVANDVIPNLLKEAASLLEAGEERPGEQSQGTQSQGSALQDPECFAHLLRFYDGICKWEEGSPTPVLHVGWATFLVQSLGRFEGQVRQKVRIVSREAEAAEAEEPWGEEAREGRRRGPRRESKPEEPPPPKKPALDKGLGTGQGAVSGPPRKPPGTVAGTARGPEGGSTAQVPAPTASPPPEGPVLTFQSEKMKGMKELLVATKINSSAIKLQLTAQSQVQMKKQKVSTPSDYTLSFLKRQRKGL
Chain of wild-type menin (O00255 whole entry): as the sequence (O00255 whole entry M278K) above, with K278M counted along it
Chain of menin-MLL-AF9 complex (O00255 whole entry, one chain of several): as the sequence (O00255 whole entry M278K) above, with K278M counted along it
Chain of Y323K menin mutant (O00255 whole entry Y323K): as the sequence (O00255 whole entry M278K) above, with K278M, Y323K counted along it

In the case of CCCc1cc2c(N3CCN(C4=NCC(C)(C)S4)CC3)ncnc2s1 [MI-2], the “expression of HOXA9” value [1] is reported as “substantially reduced expression”, the “Annexin V (+) and Annexin V/PI (+)/(+) cells (apoptosis)” value [2] is reported as “substantial, and dose-dependent increase” and the GI50 [3] is reported as over 50 µM. For the same compound, the “expression of CD11b” value [4] was “substantially increased”, the GI50 [5] was 9.5 µM and the “effect on the number, size and morphology of colonies” value [6] was “only a limited effect”. The “decrease of Meis1 expression level” value ([7]; 12.5 μM) was over 80%, the “decrease of Meis1 expression level” value ([7]; 25 μM) was over 80% and the GI50 [8] was about 5 µM. The effect on proliferation [9] was “very limited effect”, the GI50 [10] was 8.7 µM and the CD11b positive cells [11] was “substantial increase in CD11b positive cells”. For the same compound, the “binding to wild-type menin” value [12] was “clearly observed binding”, the “differentiation (cell morphology)” value [13] was “did not differentiate” and the GI50 [14] was 18 µM. For the same compound, the “decrease of Hoxa9 expression level” value ([15]; 12.5 μM) was over 80%, the “decrease of Hoxa9 expression level” value ([15]; 25 μM) was over 80% and the “differentiation (cell morphology)” value [16] was “observed differentiation”. For the same compound, the “effect on cell cycle progression” value [17] was “consistent increase in the number of cells in G0/G1 phase”, the “binding to M278K menin mutant” value [18] was “no binding” and the GI50 [19] was about 5 µM. For the same compound, the “effect on colony formation” value [20] was “substantially reduced colony formation”, the “Annexin V (+) and Annexin V/PI (+)/(+) cells (apoptosis)” value [21] was “substantial, and dose-dependent increase” and the “binding to Y323K menin mutant” value [22] was “no binding”. For the same compound, the “disruption of the menin-MLL-AF9 complex (co-IP)” value [23] was “very efficiently disrupted”, the GI50 [24] was 7.2 µM and the “expression of MEIS1” value [25] was “substantially reduced expression”. The “binding of menin and MLL-AF9 to the Hoxa9 locus (ChIP)” value [26] was “decreased binding of menin and MLL-AF9” and the “differentiation (cell morphology)” value [27] was “substantial changes in morphology, indicative of monocytic differentiation”.
